Test results taken from ChEMBL document CHEMBL1159085, “Proteasome inhibition in human breast cancer cells with high catechol-O-methyltransferase activity by green tea polyphenol EGCG analogs” (Bioorg Med Chem, 2010).
Active and inactive are the calls of the source. No cut-off for these calls is given here.

Columns and labels:
MDA-MB-231 [1] = assay: Antiproliferative activity against human MDA-MB-231 cells with high catechol-O-methyltransferase activity at 25 uM after 24 hrs by MTT assay; type: functional; settings: for inhibition at 25 µM: MDA-MB-231, 24 h
Method in brief: (§1)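 MDA-MB-231 cells were grown in RPMI 1640 with 10% FBS, 100 units/ml penicillin and 100 μg/ml streptomycin at 37°C and 5% CO2. Triplicate wells were exposed to 25 or 50 μM compound for 24 h. MTT (1 mg/ml) was then added for 3 h at 37°C, and the formazan was dissolved in DMSO after the medium was removed.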

MDA-MB-231 [2] = assay: Antiproliferative activity against human MDA-MB-231 cells with high catechol-O-methyltransferase activity at 50 uM after 24 hrs by MTT assay; type: functional; method in brief: as §1
MDA-MB-231 [3] = assay: Inhibition of chymotrypsin like activity of 20S proteasome in human MDA-MB-231 cells assessed as cleavage of Suc-LLVY-AMC substrate after 2 hrs by fluorogenic assay; type: cell-based
Method in brief: (§2)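 Crude MDA-MB-231 cell extract (5.7 μg) was used as the source of 26S proteasome. It was incubated with compound at a range of concentrations, or with solvent, plus 20 μM Suc-LLVY-AMC in 20 mM Tris-HCl, pH 7.5, for 2 h at 37°C. Chymotrypsin-like activity was read by fluorescence at 355 nm excitation and 460 nm emission.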

MDA-MB-231 [4] = assay: Inhibition of 20S proteasome in human MDA-MB-231 cells assessed as accumulation of proteasome substrate at 50 uM after 22 hrs by Western blot; type: cell-based
Method in brief: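 Intact MDA-MB-231 cells were cultured in RPMI 1640 with 10% FBS and penicillin/streptomycin at 37°C and 5% CO2. They were treated with 50 μM compound for 22 h. Accumulation of ubiquitinated proteins, used as a measure of proteasome substrates, was then detected by Western blotting of cell lysates.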

Oryctolagus cuniculus [5] = species: Oryctolagus cuniculus; assay: (§3) Inhibition of chymotrypsin like activity of rabbit 20S proteasome assessed as cleavage of Suc-LLVY-AMC substrate after 2 hrs by fluorogenic assay
Method in brief: (§4)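 Purified rabbit 20S proteasome (35 ng) was incubated with 20 μM Suc-LLVY-AMC in 20 mM Tris-HCl, pH 7.5, with compound at various concentrations or solvent, for 2 h at 37°C. Fluorogenic substrate hydrolysis was then measured at 355 nm excitation and 460 nm emission.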

MDA-MB-231 [6] = assay: Inhibition of chymotrypsin like activity of 20S proteasome in human MDA-MB-231 cells lysates with high catechol-O-methyltransferase activity assessed as cleavage of Suc-LLVY-AMC substrate at 10 uM after 2 hrs by fluorogenic assay
Method in brief: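 MDA-MB-231 cell extract (5.7 μg protein) incubated with test agent or solvent and 20 μM Suc-LLVY-AMC in 20 mM Tris–HCl pH 7.5 for 2 h at 37°C. Chymotrypsin-like activity read as AMC fluorescence (ex 355 nm, em 460 nm).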

MDA-MB-231 [7] = assay: Inhibition of chymotrypsin like activity of 20S proteasome in COMT inhibitor 3,5-dinitrocatechol pretreated human MDA-MB-231 cells lysates with high catechol-O-methyltransferase activity assessed as cleavage of Suc-LLVY-AMC substrate at 10 uM after 2 hrs by fluorogenic assay; type: cell-free
Method in brief: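 MDA-MB-231 cell extract (5.7 μg) was pre-treated with 10 μM 3,5-dinitrocatechol for 20 min. Compound and 20 μM Suc-LLVY-AMC were then added in 20 mM Tris-HCl, pH 7.5, and incubated for 2 h at 37°C. AMC release was read by fluorescence at 355 nm excitation and 460 nm emission.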

Oryctolagus cuniculus [8] = species: Oryctolagus cuniculus; assay: Inhibition of chymotrypsin like activity of rabbit 20S proteasome assessed as cleavage of Suc-LLVY-AMC substrate at 50 uM after 2 hrs by fluorogenic assay; method in brief: as §4
[9] = Inhibition of chymotrypsin like activity of proteasome; type: subcellular
[10] = as §3; set-up: species or system Oryctolagus cuniculus; method in brief: as §4
MDA-MB-231 [11] = assay: Inhibition of chymotrypsin like activity of 20S proteasome in human MDA-MB-231 cells lysates with high catechol-O-methyltransferase activity assessed as cleavage of Suc-LLVY-AMC substrate at 1 to 10 uM after 2 hrs by fluorogenic assay; type: cell-free; method in brief: as §2
MDA-MB-231 [12] = assay: Antiproliferative activity against human MDA-MB-231 cells at 25 to 50 uM after 24 hrs by MTT assay; type: functional; method in brief: as §1

Compound: CC(=O)Oc1cc(OC(C)=O)cc(C(=O)O[C@H]2Cc3ccccc3C[C@H]2OC(=O)c2cc(OC(C)=O)cc(OC(C)=O)c2)c1
- growth inhibition (GI) (MDA-MB-231 [1]): Active
- inhibition at 25 µM (MDA-MB-231 [1]): 69%
- growth inhibition (GI) (MDA-MB-231 [2]): Active
- inhibition at 50 µM (MDA-MB-231 [2]; MDA-MB-231, 24 h, read-out: INH): 69%
- inhibition (MDA-MB-231 [3]): inactive
- inhibition (MDA-MB-231 [4]): Active

Compound: O=C(O[C@@H]1Cc2c(O)cc(O)cc2O[C@@H]1c1cc(O)c(O)c(O)c1)c1cc(O)c(O)c(O)c1 (stereo in doubt; 1)
- inhibition (Oryctolagus cuniculus [5]): Active
- inhibition (MDA-MB-231 [6]): 22%
- inhibition (MDA-MB-231 [7]): Active

Compound: O=C(O[C@H]1Cc2ccccc2C[C@H]1O)c1cc(O)cc(O)c1
- inhibition (Oryctolagus cuniculus [8]): inactive

Compound: CC(=O)Oc1cc(OC(C)=O)cc(C(=O)O[C@H]2Cc3ccccc3C[C@H]2OC(C)=O)c1
- inhibition (MDA-MB-231 [3]): inactive

Compound: O=C(O[C@@H]1Cc2c(O)cc(O)cc2O[C@@H]1c1cc(O)c(O)c(O)c1)c1cc(O)c(O)c(O)c1 (stereo in doubt; 1) [EPIGALOCATECHIN GALLATE]
- IC50 [9]: 86 nM

Compound: O=C(O[C@@H]1Cc2c(O)cc(O)cc2O[C@@H]1c1cc(O)c(O)c(O)c1)c1cc(O)c(O)c(O)c1 (stereo in doubt; 3) [EPIGALOCATECHIN GALLATE]
- IC50 [9]: 170 nM

Compound: O=C(O[C@H]1Cc2ccccc2C[C@H]1OC(=O)c1cc(O)c(O)c(O)c1)c1cc(O)c(O)c(O)c1
- IC50 [10]: 19000 nM
- inhibition (MDA-MB-231 [11]): 10%
- IC50 [9]: 340 nM
- inhibition (MDA-MB-231 [7]): Active

Compound: CC(=O)Oc1cc(OC(C)=O)c2c(c1)O[C@H](c1cc(OC(C)=O)c(OC(C)=O)c(OC(C)=O)c1)[C@H](OC(=O)c1cc(OC(C)=O)c(OC(C)=O)c(OC(C)=O)c1)C2
- inhibition at 25 µM (MDA-MB-231 [1]): 42%
- inhibition (MDA-MB-231 [3]): inactive
- growth inhibition (GI) (MDA-MB-231 [12]): 0%

Compound: O=C(O[C@H]1Cc2ccccc2C[C@H]1OC(=O)c1cc(O)cc(O)c1)c1cc(O)cc(O)c1
- IC50 [10]: 29000 nM
- inhibition (MDA-MB-231 [11]): 18%
- inhibition (MDA-MB-231 [7]): Active

Compound: CC(=O)Oc1cc(C(=O)O[C@H]2Cc3ccccc3C[C@H]2OC(C)=O)cc(OC(C)=O)c1OC(C)=O
- inhibition (MDA-MB-231 [3]): inactive

Compound: CC(=O)Oc1cc(C(=O)O[C@H]2Cc3ccccc3C[C@H]2OC(=O)c2cc(OC(C)=O)c(OC(C)=O)c(OC(C)=O)c2)cc(OC(C)=O)c1OC(C)=O
- growth inhibition (GI) (MDA-MB-231 [1]): Active
- inhibition at 25 µM (MDA-MB-231 [1]): 48%
- growth inhibition (GI) (MDA-MB-231 [2]): Active
- inhibition (MDA-MB-231 [3]): inactive
- growth inhibition (GI) (MDA-MB-231 [12]): 50%

Compound: O=C(O[C@H]1Cc2ccccc2C[C@H]1O)c1cc(O)c(O)c(O)c1
- inhibition (Oryctolagus cuniculus [8]): inactive
